Source: PubChem BioAssay
Only some compounds are listed: those with a hit (about 3.5% of all), similar ones and a draw of the others.
RGS4 pot = RGS4 potentiators or activators, primary screen, cell-based, HEK293 M3R inducible RGS4, calcium flux. carbachol calcium flux Fluo4; stronger effect = lower value. B-score at 10 µM. 310,000 compounds, 0.92% hits. AID 463111, 2010;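 active = B-score of the integrated calcium signal more than 4 SD below the library mean, with starting fluorescence not abnormally high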;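 also: negative B-score means reduced calcium response which marks RGS4 activation or potentiation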
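System: HEK293 FlpIn-TREx cells, stable M3R, doxycycline-inducible RGS4. Timing: overnight RGS4 induction, 30 min dye load 37 °C, 20 min compound RT. Also added: carbachol, ECmax concentration. Measured by: Fluo4 fluorescence kinetic imaging of calcium. Evaluation: integrated calcium ratio converted to B score.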
MrgX1 PAM = positive allosteric modulators of MrgX1, primary screen, HEK293 cells, Fluo-4 calcium flux; FDSS; stronger effect = higher value; B-score at 10 µM; 310,000 compounds, 0.63% hits; AID 588675, 2011;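 active = plate-corrected calcium response at least 3 library SD above typical, normal starting fluorescence, not activating the receptor alone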;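 also: compound read alongside a low EC10 to EC30 dose of BAM8-22 agonist; peak minus trough fluorescence over baseline measured at the second addition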
Target sequence (Q96LB2 whole entry, looked up): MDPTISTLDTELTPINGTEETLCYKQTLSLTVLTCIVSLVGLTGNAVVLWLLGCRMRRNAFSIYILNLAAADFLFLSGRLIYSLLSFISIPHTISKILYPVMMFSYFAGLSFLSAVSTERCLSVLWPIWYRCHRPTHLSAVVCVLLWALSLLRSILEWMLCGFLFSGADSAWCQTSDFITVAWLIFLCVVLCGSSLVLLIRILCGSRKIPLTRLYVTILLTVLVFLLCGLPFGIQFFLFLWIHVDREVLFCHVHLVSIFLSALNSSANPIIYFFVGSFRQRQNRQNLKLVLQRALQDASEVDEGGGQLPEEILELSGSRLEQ
MrgX1 agonist = agonists of human MrgX1 receptor, primary screen, HEK293 cells, Fluo-4 calcium flux | Mas-related G-protein coupled receptor member X1 (Homo sapiens), Q96LB2 | B-score at 10 µM | AID 588627, 2011 | Fluo-4 calcium fluorescence, agonist mode; stronger effect = higher value | 310,000 compounds, 0.44% hits;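 active = calcium response B-score plate-corrected fluorescence ratio at least 3 library SD, with starting fluorescence B-score inside 5 SD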
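Assay system: MrgX1-expressing HEK293 cells / Amount: fifteen thousand cells per well / Doses: test compound in the initial addition of three / Timing: cells plated overnight, dye loaded 0.5 h 37 °C, 0.5 h room temperature / Technique: kinetic calcium dye fluorescence, Fluo-4 NW / Control set: positive and negative controls per plate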
RGS4 block = RGS4 inhibitors, primary screen, cell-based, HEK293 M3R inducible RGS4, calcium flux; Fluo-4 calcium flux; stronger effect = higher value; triggered by carbachol at its EC20; B-score at 10 µM; 310,000 compounds, 0.45% hits;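 active = B-score, a plate-corrected calcium signal, over three deviations above library mean, with baseline fluorescence within five deviations of library mean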;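 also: RGS4 expression induced by doxycycline in cells with stable M3 receptor; B-score is computed from the integrated fluorescence ratio over baseline after carbachol; higher B-score means a larger calcium signal and so more RGS4 inhibition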
Target sequence (P49798 whole entry, looked up): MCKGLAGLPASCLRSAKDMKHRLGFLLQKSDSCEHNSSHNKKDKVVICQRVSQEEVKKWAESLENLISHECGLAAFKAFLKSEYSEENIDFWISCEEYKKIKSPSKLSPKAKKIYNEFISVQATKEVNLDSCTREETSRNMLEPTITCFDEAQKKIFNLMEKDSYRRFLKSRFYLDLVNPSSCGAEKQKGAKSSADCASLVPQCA
MrgX1 antag = antagonists of human MrgX1 receptor, primary screen, HEK293 cells, Fluo-4 calcium flux. Mas-related G-protein coupled receptor member X1 (Homo sapiens), Q96LB2. BAM8-22 antagonism; stronger effect = lower value. B-score at 10 µM. 310,000 compounds, 1.3% hits. AID 588676, 2011;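 active = calcium-response B-score plate-corrected more than 3 library SD below zero, starting fluorescence within 5 deviations, no agonist response on first addition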;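 also: peak minus trough fluorescence over baseline after final BAM8-22 challenge near maximal dose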
Each line names hits and unclear results; the compound was inactive in the other large screens.

CCOc1cc(CNCCO)cc(Br)c1OCc1ccc(Cl)cc1Cl	RGS4 pot -7.7
O=c1[nH]c(-c2ccc(F)cc2)nc2c1sc(=S)n2-c1ccccc1	none
S=C(N/N=C/c1ccc2c(c1)OCO2)NC1CC2CCC1C2 (configuration not stated)	none
CCN(CC)C(=O)C(=O)c1cn(CCOc2ccccc2)c2ccccc12	RGS4 pot -7.1
O=C(C1CCC(Cn2c(=S)[nH]c3ccccc3c2=O)CC1)N1CCN(c2ccccc2)CC1 (configuration not stated)	RGS4 block 5.4
Cc1ccc(-c2csc(Cc3nc(-c4cc5ccccc5oc4=O)cs3)n2)cc1	RGS4 pot -6.98
CN(C1CCCCC1)S(=O)(=O)c1ccc2c(c1)c(=O)c(C(=O)NCCN1CCCC1)cn2C	MrgX1 antag -4.61
O=C(CNC(=O)c1ccc([N+](=O)[O-])cc1)c1ccccc1	none
CCc1nc(N2CCN(C(=O)c3ccco3)CC2)c2c3c(sc2n1)CCCC3	none
Cc1cc(F)ccc1S(=O)(=O)N1CCCOC1CNC(=O)C(=O)NCCCN1CCOCC1 (configuration not stated)	none
COc1ccc(C2SCCN2C(=S)Nc2cccc(C(F)(F)F)c2)cc1 (configuration not stated)	MrgX1 antag -5.28
COc1ccc(-c2cc(=O)c(C(=O)c3ccc(C)cc3)n[nH]2)cc1	none
Fc1ccc(C(CCCn2nnc(-c3cccnc3)n2)c2ccc(F)cc2)cc1	RGS4 pot -8.7
Cn1cccc1/C=C1\CCC/C(=C\c2cccn2C)C1=O	MrgX1 agonist 38
O=C(Nc1ccccc1Cc1ccccc1)c1oc2ccccc2c1COc1ccccc1	MrgX1 antag -5.5
CCC(=O)N(Cc1cc2ccc(C)cc2[nH]c1=O)c1ccccc1OC	none
Cc1ccc(/C=N\NC(=O)Cc2noc3ccccc23)cc1	none
CC1(c2ccc(OC(F)F)cc2)NC(=O)N(CC(=O)Nc2ccc(F)cc2)C1=O (configuration not stated)	none
COc1ccc(OC)c(CN2CCN(Cc3cc(=O)oc4cc(O)ccc34)CC2)c1	none
Cc1ccc(S(=O)(=O)c2c(C)cc(C)nc2Oc2cccc(C(F)(F)F)c2)cc1	RGS4 pot -8.2
Cc1c(CNCCc2ccccc2Cl)c(C(=O)O)c(C)n1-c1ccccc1	none
CCOC(=O)N1CCN(S(=O)(=O)c2ccc(C(=O)N(CCCN(C)C)c3nc4c(F)cc(F)cc4s3)cc2)CC1	MrgX1 antag -7.9
Cc1cc(C)cc(N(CCC#N)C(=O)COC(=O)c2ccccc2SCC(=O)N2CCCC2)c1	RGS4 pot -7.07
CC(=O)Nc1ccc(NC(=O)C(=O)c2cn(CC(=O)N3CCCC3)c3ccccc23)cc1	none
CCOC(=O)/C(=C\c1ccc(OC(F)F)cc1)C1=Nn2c(nnc2-c2ccc(Cl)cc2)SC1	none
COc1ccc(S(=O)(=O)Nc2ncccn2)cc1	none
c1ccc(N2CCN(c3ncnc4sc5c(c34)CCC5)CC2)cc1	none
CCCCNc1c(-c2ccc(SC(C)CC)cc2)nc2ccccn12 (configuration not stated)	RGS4 pot -7.5
Cn1nnc2cc(NC(=O)Nc3cccc(C(F)(F)F)c3)ccc21	none
Cc1ccc(C(=O)OCC(=O)Nc2sc3c(c2C#N)CCCCC3)cc1NC(=O)c1ccco1	none
Cc1cc2c(cc1S(=O)(=O)NCc1ccccc1)OCC(=O)N2	none
O=C(Nc1ccc(N2CCOCC2)c(Cl)c1)c1cc2ccccc2o1	RGS4 pot -7.6
O=C(O)Cc1sc(N/N=C\c2ccccc2)nc1-c1ccccc1	MrgX1 antag -6.2
CCCN(CC(=O)Nc1ccccc1C)C(=O)Cc1coc2cc(C)ccc12	none
CCN(CC)CCOC(c1ccccc1)c1ccc(C)cc1 (configuration not stated)	none
COc1ccccc1C(CNC(=O)c1ccc(-c2ccccc2Cl)o1)N1CCCC1 (configuration not stated)	RGS4 pot -7.06
Cc1ccc(CSc2nnc(SCC(=O)N/N=C/c3ccc(C(=O)O)cc3)s2)cc1	MrgX1 antag -5.15
O=C(CSCc1cccc(Br)c1)N/N=C/c1ccc2c(c1)OCO2	MrgX1 antag -5.4
CC/C(CC(C)(C)c1ccccc1)=N\O	none
Cc1cc(C)c2nc(N3CCC(C(=O)NCC4CCCO4)CC3)sc2c1 (configuration not stated)	none
Cc1ccc(SC[C@H](Cc2ccccc2)N2CC[C@@H](NC(=O)OCc3ccccc3)CCC2=O)cc1	none
O=C(O)c1c2c(nc3ccccc13)/C(=C/c1ccc(OC(F)F)cc1)CCC2	none
Cc1ncsc1CCC(=O)N1CCCC(Nc2ccc(C(C)C)cc2)C1 (configuration not stated)	MrgX1 antag -6.6
CCC1CCC(c2nnc(-c3ccc([N+](=O)[O-])cc3)o2)CC1 (configuration not stated)	none
O=C(N/N=C/c1cccc(C(F)(F)F)c1)c1cc2c(s1)-c1ccccc1CC2	MrgX1 antag -7.79
NC(=S)c1cc2ccc(O)cc2oc1=O	none (no result: MrgX1 PAM, MrgX1 agonist, MrgX1 antag)
Cc1ccc(S(=O)(=O)Oc2ccc(/C=C3/C(=N)N4C(=NC3=O)SN=C4S(C)(=O)=O)cc2)cc1	MrgX1 PAM 16.8
COc1cccc(C2=CC(c3ccccc3)n3ncnc3N2)c1 (configuration not stated)	MrgX1 PAM 15
CCN1CCN(C(=O)C2COc3ccccc3O2)CC1 (configuration not stated)	none
CCCN(CCC)C(=O)c1ccc2nc(-c3ccc(OC)c(OC)c3)c(-c3ccc(OC)c(OC)c3)nc2c1	none
CS(=O)(=O)N(Cc1nc(-c2ccc(F)cc2)no1)c1ccccc1Cl	none (no result: RGS4 pot, RGS4 block)
Cc1onc(-c2ccccc2)c1C(=O)NC(=S)NNC(=O)c1ccncc1	none
O=[N+]([O-])c1cccc(-c2cn3nc(-c4ccccc4)c(-c4ccccc4)nc3n2)c1	none
CCNC(=S)N1CCN(c2nc(-c3cccc(OC)c3)cs2)CC1	none
COc1ccc(-c2nn(-c3ccccc3)cc2/C=C2/SC(=S)N(CCC(=O)O)C2=O)c(C)c1	RGS4 pot -7.7
Brc1ccccc1OCCCOc1cccc2cccnc12	none
N=C1/C(=C\c2ccc(OC(=O)c3ccccc3)cc2)C(=O)N=C2SC(N3CCOCC3)=NN12	MrgX1 antag -7.87
CCOC(=O)CCc1c(C(=O)OCC)[nH]c(CC)c1C(=O)OCc1ccccc1	RGS4 pot -7.5
CCCOC(=O)c1ccc(NC(=O)C2C3C=CC(O3)C2C(=O)O)cc1 (configuration not stated)	MrgX1 PAM 7.9
COc1cccc(C(=O)N2CCC(n3nccc3NC(=O)CCOc3ccccc3)CC2)c1	none
